From PMC10965878 (Infectious Diseases and Therapy, 2024)
“And” between values parts separate entries of the source, which are not always exact repeats. Equal values may be shown once. Read-outs that look alike come from different tables or passages of the source.

Experiments:
[1] = Safety assessment: treatment-emergent adverse events; assay type: in vivo, human; conditions: single oral 375 mg
How it was run: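 Open-label, nonrandomized, parallel-group Phase 1 study in adults with mild, moderate or severe renal impairment (severe excluded if hemodialysis-dependent) and normal renal function. Normal-function controls were matched to moderate-impairment participants by sex, age (± 5 years) and BMI (± 10%). Each received a single oral 375 mg dose as three 125-mg tablets. TEAEs were recorded for nature, frequency and severity, and coded by MedDRA v25.0 System Organ Class/Preferred Term in all treated participants.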

[2] = 750 mg once followed by 250 mg once daily for 4 days (750/250 mg); cited from earlier work
[3] = tested on: organic cation transporter (OCT) 2; conditions: in vitro; cited from earlier work
[4] = tested on: multidrug and toxin extrusion (MATE) 1; conditions: in vitro; cited from earlier work
plasma protein [5] = conditions: mice; cited from earlier work
plasma protein [6] = conditions: hamsters; cited from earlier work
plasma protein [7] = experiment: Unbound fraction in plasma; assay type: in vivo; conditions: human, oral, 375 mg, protein binding rate (= [1 − unbound fraction] × 100), humans
MATE-2K = conditions: in vitro; cited from earlier work
[8] = for AUC0–last GLS mean ratio / t1/2,z GLS mean ratio / Ae (cumulative amount excreted unchanged in urine) / CL/F / Feu (fraction of dose excreted unchanged into urine): single oral 375 mg; for Ae (cumulative amount excreted unchanged in urine) / CL/F / Feu (fraction of dose excreted unchanged into urine): geometric mean (CV%)
[9] = mild impairment/normal function
[10] = moderate impairment/normal function
[11] = severe impairment/normal function

Compound: Cn1cnc(Cn2c(=O)[nH]/c(=N\c3cc4cn(C)nc4cc3Cl)n(Cc3cc(F)c(F)cc3F)c2=O)n1 [ensitrelvir]
- Any treatment-related TEAE ([1]; mild renal impairment (N = 8)): 1 (12.5) n (%)
- Any treatment-related TEAE ([1]; moderate renal impairment (N = 8)): 1 (12.5) n (%)
- severity category of all TEAEs and treatment-related TEAEs ([1]; all groups): mild or moderate
- tolerability [2]: demonstrated tolerability
- substrate for OCT2 [3]: not a substrate
- substrate for MATE1 [4]: not a substrate
- protein binding rate (plasma protein [5]): 97.6%
- protein binding rate (plasma protein [6]): 98.3%
- fraction unbound (plasma protein [7]): 0.983 to 0.988
- substrate for MATE-2K (MATE-2K): not a substrate
- AUC0–last GLS mean ratio [8, 9]: 1.4303
- t1/2,z GLS mean ratio [8, 9]: 1.19 and 1.1855
- Ae (cumulative amount excreted unchanged in urine) ([8]; mild renal impairment): 45.7 (44.7) mg
- CL/F ([8]; mild renal impairment): 0.262 (20.8) L/h
- Feu (fraction of dose excreted unchanged into urine) ([8]; mild renal impairment): 12.2 (44.7) %
- AUC0–last GLS mean ratio [8, 10]: 1.4780
- t1/2,z GLS mean ratio [8, 10]: 1.24 and 1.2434
- Ae (cumulative amount excreted unchanged in urine) ([8]; moderate renal impairment): 58.6 (20.6) mg
- CL/F ([8]; moderate renal impairment): 0.253 (26.0) L/h
- Feu (fraction of dose excreted unchanged into urine) ([8]; moderate renal impairment): 15.6 (20.6) %
- Ae (cumulative amount excreted unchanged in urine) ([8]; normal renal function): 54.8 (29.5) mg
- CL/F ([8]; normal renal function): 0.376 (26.0) L/h
- Feu (fraction of dose excreted unchanged into urine) ([8]; normal renal function): 14.6 (29.5) %
- increased AUC level with renal impairment ([8]; renal impairment vs normal renal function): < 2 fold
- AUC0–last GLS mean ratio [8, 11]: 1.5475
- t1/2,z GLS mean ratio [8, 11]: 1.61 and 1.6072
- Ae (cumulative amount excreted unchanged in urine) ([8]; severe renal impairment): 49.2 (26.5) mg
- CL/F ([8]; severe renal impairment): 0.235 (26.1) L/h
- Feu (fraction of dose excreted unchanged into urine) ([8]; severe renal impairment): 13.1 (26.5) %
